Assay results collected from several papers.
Cell line: HCT-116
Effect on: cell growth or viability

Structure (SMILES) | method | time | IC50
COc1cccc2c1C(=O)c1c(O)c3c(c(O)c1C2=O)C[C@@](O)(C(=O)CO)C[C@@H]3O[C@H]1C[C@H](N)[C@H](O)[C@H](C)O1 | MTT | – | 64 µM
COc1ccc2oc(=O)cc(CSC(C)=O)c2c1 | MTT | 36 h | > 20 µM
COc1cc(-c2nc(C(=O)Nc3nnc(-c4cc5ccccc5n4C)s3)cc3c2[nH]c2ccccc23)cc(OC)c1OC | MTT | 72 h | 6.11 µM
CCNC(=S)NC(=O)c1ccc2ccccc2c1 | – | 48 h | 4.14 µM
CSc1nc(/N=C/c2cc(Br)ccc2O)n(-c2ccc(C(=O)O)cc2)n1 | MTT | – | 59.4 µM
NC(=O)NOCCCCCCCCCCCCCCCCCCCC[P+](c1ccccc1)(c1ccccc1)c1ccccc1 | imaging | – | 0.23 µM
CC(=O)O[C@H]1C(=O)[C@@]2(C)[C@H]([C@H](OC(=O)c3ccccc3)[C@]3(O)C[C@H](OC(=O)[C@H](O)[C@@H](NC(=O)c4ccccc4)c4ccccc4)C(C)=C1C3(C)C)[C@]1(OC(C)=O)CO[C@@H]1C[C@@H]2O | fluorescence | 72 h | 0.0019 µM
c1ccc(C[n+]2cn(COC3CCCCC3)c3ccccc32)cc1 | MTT | 72 h | 44.2 µM
Cc1cc(C)n(-c2nc(Nc3ccc(Br)cc3)nc(N3CCOCC3)n2)n1 | MTT | 72 h | 0.5 µM
CCOC(=O)/C=C1\S/C(=N\C(=O)c2ccc3ccccc3c2)N(C2CCCCC2)C1=O | – | 48 h | 11.4 µM
CC(=O)Oc1ccc2oc(=O)cc(CSC(C)=O)c2c1 | MTT | 36 h | > 20 µM
COc1ccnc(COc2ccc(NC(=O)Nc3ccc(F)cc3)cc2)c1OC | MTT | 72 h | 22.3 µM
CC1=C(O)C(=O)C=C2C1=CC=C1[C@@]2(C)CC[C@@]2(C)[C@@H]3C[C@](C)(C(=O)OCCCBr)CC[C@]3(C)CC[C@]12C | MTT | 48 h | 0.52 µM
O=c1c(O)c(-c2ccc(O)c(O)c2)oc2cc(O)cc(O)c12 | WST-1 | 48 h | 9.1 µM
CCn1c(-c2nnc(NC(=O)c3cc4c([nH]c5ccccc54)c(-c4ccc(C)cc4)n3)s2)cc2ccccc21 | MTT | 72 h | 15.1 µM
COc1ccnc(COc2ccc(NC(=O)Nc3ccc(Cl)c(C(F)(F)F)c3)cc2)c1OC | MTT | 72 h | 18.1 µM
COc1ccc(O)c(/C=N/c2nc(Oc3ccccc3)nn2-c2ccc(C(=O)O)cc2)c1 | MTT | – | 58.5 µM
COc1cc([C@@H]2c3cc4c(cc3[C@@H](O[C@@H]3O[C@@H]5CO[C@@H](C)O[C@H]5[C@H](O)[C@H]3O)[C@H]3COC(=O)[C@H]23)OCO4)cc(OC)c1O | MTS | 72 h | 18.3 µM
CC(=O)SCc1cc(=O)oc2cc(O)ccc12 | MTT | 36 h | > 20 µM
COCCCOc1ccnc(COc2ccc(NC(=O)Nc3ccc(Cl)cc3)cc2)c1C | MTT | 72 h | 9.5 µM
O=C(Nc1nnc(-c2cc3ccccc3[nH]2)s1)c1cc2c([nH]c3ccccc32)c(-c2ccc(F)cc2)n1 | MTT | 72 h | 6.22 µM
Clc1ccc(C[n+]2cn(CCc3ccccc3)c3ccccc32)cc1 | MTT | 72 h | 18.4 µM
COc1cc(OC)c(/C=C/S(=O)(=O)Nc2ccc(OC)c(N)c2)c(OC)c1 | trypan blue | 96 h | 0.004 µM
O=C(NC(=S)NCc1ccc(CNC(=S)NC(=O)c2ccc3ccccc3c2)cc1)c1ccc2ccccc2c1 | – | 48 h | 1.35 µM

Structure (SMILES) | method | time | IC50
Cn1c(-c2nnc(NC(=O)c3cc4c([nH]c5ccccc54)c(-c4ccccc4)n3)s2)cc2ccccc21 | MTT | 72 h | 10.3 µM
CC1=C(O)C(=O)C=C2C1=CC=C1[C@@]2(C)CC[C@@]2(C)[C@@H]3C[C@](C)(C(=O)OCCCN4C(=O)C5C=CC=CC5C4=O)CC[C@]3(C)CC[C@]12C (stereo partly drawn) | MTT | 48 h | 0.64 µM
COc1ccnc(COc2ccc(NC(=O)Nc3cccc(C(F)(F)F)c3)cc2)c1OC | MTT | 72 h | 22.9 µM
O=C(/N=C1\S/C(=C\c2ccc(Cl)cc2)C(=O)N1C1CCCCC1)c1ccc2ccccc2c1 | – | 48 h | 9.28 µM
Nc1nc(Oc2ccccc2)nn1-c1ccc(C(=O)O)cc1 | MTT | – | 61.2 µM
COc1cc(CNC(=O)CCCC/C=C/C(C)C)ccc1OCc1cn(-c2ccc(C(F)(F)F)cc2)nn1 | SRB | – | 8.9 µM
O=C(/N=c1\scc(-c2ccccc2)n1C1CCCCC1)c1ccc2ccccc2c1 | – | 48 h | 19.2 µM
COc1ccnc(COc2ccc(NC(=O)Nc3ccc(Cl)cc3)cc2)c1OC | MTT | 72 h | 12.8 µM
NC(=O)NOCCCC[P+](c1ccccc1)(c1ccccc1)c1ccccc1 | imaging | – | > 600 µM
Nc1ncnc2c1ncn2[C@@H]1O[C@H](CO)[C@@H](O)[C@H]1O | WST-1 | 48 h | 41.8 µM
CC1=C(O)C(=O)C=C2C1=CC=C1[C@@]2(C)CC[C@@]2(C)[C@@H]3C[C@](C)(C(=O)OCCO)CC[C@]3(C)CC[C@]12C | MTT | 48 h | 0.47 µM
O=C(NC(=S)N1CCCC1)c1ccc2ccccc2c1 | – | 48 h | 6.22 µM
COc1ccc(NC(=O)Nc2ccc(OCc3ncc(C)c(OC)c3C)cc2)cc1 | MTT | 72 h | > 100 µM
COc1ccc(O)c(/C=N/c2nc(SC)nn2-c2ccc(C(=O)O)cc2)c1 | MTT | – | 55.3 µM
COc1cc([C@@H]2c3cc4c(cc3[C@@H](O[C@@H]3O[C@@H]5CO[C@@H](C)O[C@H]5[C@H](O)[C@H]3O)[C@H]3COC(=O)[C@H]23)OCO4)cc(OC)c1O | MTS | 48 h | 23.3 µM
O=C(NC(=S)NCCNC(=S)NC(=O)c1ccc2ccccc2c1)c1ccc2ccccc2c1 | – | 48 h | 1.31 µM
CNC(=O)c1cc(Oc2ccc(NC(=O)Nc3ccc(Cl)c(C(F)(F)F)c3)cc2)ccn1 | MTT | 72 h | 2.25 µM
O=c1cc(CCl)c2cc(O)ccc2o1 | MTT | 36 h | > 20 µM
CC1(C)CC[C@]2(C)CC[C@]3(C)C(=CC[C@@H]4[C@@]5(C)CC[C@H](O)C(C)(C)[C@@H]5CC[C@]43C)[C@@H]2C1 | WST-1 | 48 h | 91.3 µM
CC(=O)Oc1ccc2ccc(=O)oc2c1CBr | MTT | 36 h | > 20 µM
Cc1c(OCC(F)(F)F)ccnc1COc1ccc(NC(=O)Nc2ccc(Cl)cc2)cc1 | MTT | 72 h | 3.9 µM
Cc1c(NC(=O)c2ccc(C(C)(C)C)cc2)cccc1-c1cn(C)c(=O)c(Nc2ccc(C(=O)N3CCOCC3)cc2)n1 | – | – | > 10 µM
CC1=C(O)C(=O)C=C2C1=CC=C1[C@@]2(C)CC[C@@]2(C)[C@@H]3C[C@](C)(C(=O)OCCCCCCCCO)CC[C@]3(C)CC[C@]12C | MTT | 48 h | 0.58 µM
O=C(O)C[C@H](O)C[C@H](O)/C=C/c1c(C2CC2)nc2ccccc2c1-c1ccc(F)cc1 | SRB | 72 h | 7.46 µg/mL
